# Assay results published in ChEMBL document CHEMBL3864121, “Development of ebsulfur analogues as potent antibacterials against methicillin-resistant Staphylococcus aureus” (Bioorg Med Chem, 2016).
# System: Staphylococcus aureus
# Assay: Antibacterial activity against methicillin-sensitive Staphylococcus aureus ATCC 6538 measured after overnight incubation by broth double-dilution method
# Type: functional
# Conditions: not given
# Method in brief: (§1)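 MIC by broth double-dilution in liquid Mueller-Hinton medium. Values are reported in µg/mL.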
row,SMILES,MIC
1,O=c1c2ccccc2sn1C1CCCCC1,7.8 µg/mL
2,O=c1c2ccccc2[s+]([O-])n1C1CCCCCCC1 (stereo not given),> 125 µg/mL

# System: Staphylococcus aureus
# Assay: Antibacterial activity against methicillin-sensitive Staphylococcus aureus ATCC 25923 measured after overnight incubation by broth double-dilution method
# Type: functional
# Conditions: not given
# Method in brief: as §1
row,SMILES,MIC
1,O=c1c2ccccc2sn1C1CCCCC1,3.9 µg/mL
2,O=c1c2ccccc2[s+]([O-])n1C1CCCCCCC1 (stereo not given),> 125 µg/mL

# System: Staphylococcus aureus
# Assay: Antibacterial activity against methicillin-sensitive Staphylococcus aureus ATCC 29213 measured after overnight incubation by broth double-dilution method
# Type: functional
# Conditions: not given
# Method in brief: as §1
row,SMILES,MIC
1,O=c1c2ccccc2sn1C1CCCCC1,3.8 µg/mL
2,O=c1c2ccccc2[s+]([O-])n1C1CCCCCCC1 (stereo not given),> 125 µg/mL

# System: Staphylococcus aureus
# Assay: Antibacterial activity against methicillin-resistant Staphylococcus aureus ATCC 33591 measured after overnight incubation by broth double-dilution method
# Type: functional
# Conditions: not given
# Method in brief: as §1
row,SMILES,MIC
1,O=c1c2ccccc2sn1C1CCCCC1,2 µg/mL
2,O=c1c2ccccc2[s+]([O-])n1C1CCCCCCC1 (stereo not given),> 125 µg/mL

# System: Staphylococcus aureus
# Assay: Antibacterial activity against methicillin-resistant Staphylococcus aureus 1 measured after overnight incubation by broth double-dilution method
# Type: functional
# Conditions: not given
# Method in brief: as §1
row,SMILES,MIC
1,O=c1c2ccccc2sn1C1CCCCC1,2 µg/mL
2,O=c1c2ccccc2[s+]([O-])n1C1CCCCCCC1 (stereo not given),> 125 µg/mL

# System: Staphylococcus aureus
# Assay: Antibacterial activity against methicillin-resistant Staphylococcus aureus 2 measured after overnight incubation by broth double-dilution method
# Type: functional
# Conditions: not given
# Method in brief: as §1
row,SMILES,MIC
1,O=c1c2ccccc2sn1C1CCCCC1,3.9 µg/mL
2,O=c1c2ccccc2[s+]([O-])n1C1CCCCCCC1 (stereo not given),> 125 µg/mL

# System: Staphylococcus aureus
# Assay: Antibacterial activity against methicillin-resistant Staphylococcus aureus BRS3 measured after overnight incubation by broth double-dilution method
# Type: functional
# Conditions: not given
# Method in brief: as §1
row,SMILES,MIC
1,O=c1c2ccccc2sn1C1CCCCC1,7.8 µg/mL
2,O=c1c2ccccc2[s+]([O-])n1C1CCCCCCC1 (stereo not given),> 125 µg/mL

# System: Staphylococcus aureus
# Assay: Antibacterial activity against methicillin-resistant Staphylococcus aureus C1 measured after overnight incubation by broth double-dilution method
# Type: functional
# Conditions: not given
# Method in brief: as §1
row,SMILES,MIC
1,O=c1c2ccccc2sn1C1CCCCC1,2 µg/mL
2,O=c1c2ccccc2[s+]([O-])n1C1CCCCCCC1 (stereo not given),> 125 µg/mL

# System: Staphylococcus aureus
# Assay: Antibacterial activity against methicillin-resistant Staphylococcus aureus C2 measured after overnight incubation by broth double-dilution method
# Type: functional
# Conditions: not given
# Method in brief: as §1
row,SMILES,MIC
1,O=c1c2ccccc2sn1C1CCCCC1,3.9 µg/mL
2,O=c1c2ccccc2[s+]([O-])n1C1CCCCCCC1 (stereo not given),> 125 µg/mL

# System: Staphylococcus aureus
# Assay: Antibacterial activity against methicillin-resistant Staphylococcus aureus C7 measured after overnight incubation by broth double-dilution method
# Type: functional
# Conditions: not given
# Method in brief: as §1
row,SMILES,MIC
1,O=c1c2ccccc2sn1C1CCCCC1,3.9 µg/mL
2,O=c1c2ccccc2[s+]([O-])n1C1CCCCCCC1 (stereo not given),> 125 µg/mL

# System: Staphylococcus aureus
# Assay: Antibacterial activity against methicillin-resistant Staphylococcus aureus C14 measured after overnight incubation by broth double-dilution method
# Type: functional
# Conditions: not given
# Method in brief: as §1
row,SMILES,MIC
1,O=c1c2ccccc2sn1C1CCCCC1,2 µg/mL
2,O=c1c2ccccc2[s+]([O-])n1C1CCCCCCC1 (stereo not given),> 125 µg/mL

# System: Staphylococcus aureus
# Assay: Antibacterial activity against methicillin-resistant Staphylococcus aureus C16 measured after overnight incubation by broth double-dilution method
# Type: functional
# Conditions: not given
# Method in brief: as §1
row,SMILES,MIC
1,O=c1c2ccccc2sn1C1CCCCC1,3.9 µg/mL
2,O=c1c2ccccc2[s+]([O-])n1C1CCCCCCC1 (stereo not given),> 125 µg/mL

# System: Staphylococcus aureus
# Assay: Antibacterial activity against methicillin-resistant Staphylococcus aureus C19 measured after overnight incubation by broth double-dilution method
# Type: functional
# Conditions: not given
# Method in brief: as §1
row,SMILES,MIC
1,O=c1c2ccccc2sn1C1CCCCC1,3.9 µg/mL
2,O=c1c2ccccc2[s+]([O-])n1C1CCCCCCC1 (stereo not given),> 125 µg/mL

# System: Staphylococcus aureus
# Assay: Antibacterial activity against methicillin-resistant Staphylococcus aureus G1 measured after overnight incubation by broth double-dilution method
# Type: functional
# Conditions: not given
# Method in brief: as §1
row,SMILES,MIC
1,O=c1c2ccccc2sn1C1CCCCC1,2 µg/mL
2,O=c1c2ccccc2[s+]([O-])n1C1CCCCCCC1 (stereo not given),> 125 µg/mL

# System: Staphylococcus aureus
# Assay: Antibacterial activity against methicillin-resistant Staphylococcus aureus G6 measured after overnight incubation by broth double-dilution method
# Type: functional
# Conditions: not given
# Method in brief: as §1
row,SMILES,MIC
1,O=c1c2ccccc2sn1C1CCCCC1,3.9 µg/mL
2,O=c1c2ccccc2[s+]([O-])n1C1CCCCCCC1 (stereo not given),> 125 µg/mL

# System: Staphylococcus aureus
# Assay: Antibacterial activity against methicillin-resistant Staphylococcus aureus G12 measured after overnight incubation by broth double-dilution method
# Type: functional
# Conditions: not given
# Method in brief: as §1
row,SMILES,MIC
1,O=c1c2ccccc2sn1C1CCCCC1,3.9 µg/mL
2,O=c1c2ccccc2[s+]([O-])n1C1CCCCCCC1 (stereo not given),> 125 µg/mL

# System: Staphylococcus aureus
# Assay: Antibacterial activity against methicillin-resistant Staphylococcus aureus G14 measured after overnight incubation by broth double-dilution method
# Type: functional
# Conditions: not given
# Method in brief: as §1
row,SMILES,MIC
1,O=c1c2ccccc2sn1C1CCCCC1,3.9 µg/mL
2,O=c1c2ccccc2[s+]([O-])n1C1CCCCCCC1 (stereo not given),> 125 µg/mL

# System: Staphylococcus aureus
# Assay: Antibacterial activity against methicillin-resistant Staphylococcus aureus NRS4 measured after overnight incubation by broth double-dilution method
# Type: functional
# Conditions: not given
# Method in brief: as §1
row,SMILES,MIC
1,O=c1c2ccccc2sn1C1CCCCC1,3.9 µg/mL
2,O=c1c2ccccc2[s+]([O-])n1C1CCCCCCC1 (stereo not given),> 125 µg/mL

# System: Staphylococcus aureus
# Assay: Antibacterial activity against methicillin-resistant Staphylococcus aureus NRS51 measured after overnight incubation by broth double-dilution method
# Type: functional
# Conditions: not given
# Method in brief: as §1
row,SMILES,MIC
1,O=c1c2ccccc2sn1C1CCCCC1,3.9 µg/mL
2,O=c1c2ccccc2[s+]([O-])n1C1CCCCCCC1 (stereo not given),> 125 µg/mL

# System: Staphylococcus aureus
# Assay: Antibacterial activity against methicillin-resistant Staphylococcus aureus NRS77 measured after overnight incubation by broth double-dilution method
# Type: functional
# Conditions: not given
# Method in brief: as §1
row,SMILES,MIC
1,O=c1c2ccccc2sn1C1CCCCC1,3.9 µg/mL
2,O=c1c2ccccc2[s+]([O-])n1C1CCCCCCC1 (stereo not given),> 125 µg/mL

# System: Staphylococcus aureus
# Assay: Antibacterial activity against methicillin-resistant Staphylococcus aureus S14 measured after overnight incubation by broth double-dilution method
# Type: functional
# Conditions: not given
# Method in brief: as §1
row,SMILES,MIC
1,O=c1c2ccccc2sn1C1CCCCC1,0.5 µg/mL
2,O=c1c2ccccc2[s+]([O-])n1C1CCCCCCC1 (stereo not given),> 125 µg/mL

# System: Staphylococcus aureus
# Assay: Antibacterial activity against methicillin-resistant Staphylococcus aureus S17 measured after overnight incubation by broth double-dilution method
# Type: functional
# Conditions: not given
# Method in brief: as §1
row,SMILES,MIC
1,O=c1c2ccccc2sn1C1CCCCC1,7.8 µg/mL
2,O=c1c2ccccc2[s+]([O-])n1C1CCCCCCC1 (stereo not given),> 125 µg/mL

# System: Staphylococcus aureus
# Assay: Antibacterial activity against methicillin-resistant Staphylococcus aureus S22 measured after overnight incubation by broth double-dilution method
# Type: functional
# Conditions: not given
# Method in brief: as §1
row,SMILES,MIC
1,O=c1c2ccccc2sn1C1CCCCC1,7.8 µg/mL
2,O=c1c2ccccc2[s+]([O-])n1C1CCCCCCC1 (stereo not given),> 125 µg/mL

# System: Staphylococcus aureus
# Assay: Antibacterial activity against methicillin-resistant Staphylococcus aureus S24 measured after overnight incubation by broth double-dilution method
# Type: functional
# Conditions: not given
# Method in brief: as §1
row,SMILES,MIC
1,O=c1c2ccccc2sn1C1CCCCC1,3.9 µg/mL
2,O=c1c2ccccc2[s+]([O-])n1C1CCCCCCC1 (stereo not given),125 µg/mL

# System: Staphylococcus aureus
# Assay: Antibacterial activity against methicillin-resistant Staphylococcus aureus USA100 measured after overnight incubation by broth double-dilution method
# Type: functional
# Conditions: not given
# Method in brief: as §1
row,SMILES,MIC
1,O=c1c2ccccc2sn1C1CCCCC1,7.8 µg/mL
2,O=c1c2ccccc2[s+]([O-])n1C1CCCCCCC1 (stereo not given),> 125 µg/mL

# System: Staphylococcus aureus
# Assay: Antibacterial activity against methicillin-resistant Staphylococcus aureus USA200 measured after overnight incubation by broth double-dilution method
# Type: functional
# Conditions: not given
# Method in brief: as §1
row,SMILES,MIC
1,O=c1c2ccccc2sn1C1CCCCC1,7.8 µg/mL
2,O=c1c2ccccc2[s+]([O-])n1C1CCCCCCC1 (stereo not given),> 125 µg/mL

# System: Staphylococcus aureus
# Assay: Antibacterial activity against methicillin-resistant Staphylococcus aureus USA300 measured after overnight incubation by broth double-dilution method
# Type: functional
# Conditions: not given
# Method in brief: as §1
row,SMILES,MIC
1,O=c1c2ccccc2sn1C1CCCCC1,7.8 µg/mL
2,O=c1c2ccccc2[s+]([O-])n1C1CCCCCCC1 (stereo not given),> 125 µg/mL

# System: Staphylococcus aureus
# Assay: Antibacterial activity against methicillin-resistant Staphylococcus aureus USA600 measured after overnight incubation by broth double-dilution method
# Type: functional
# Conditions: not given
# Method in brief: as §1
row,SMILES,MIC
1,O=c1c2ccccc2sn1C1CCCCC1,7.8 µg/mL
2,O=c1c2ccccc2[s+]([O-])n1C1CCCCCCC1 (stereo not given),> 125 µg/mL

# System: Staphylococcus epidermidis
# Assay: Antibacterial activity against Staphylococcus epidermidis ATCC 35984 measured after overnight incubation by broth double-dilution method
# Type: functional
# Conditions: RP62A
# Method in brief: (§2)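 MIC by broth double-dilution in Mueller-Hinton medium. Re-testing at the time-kill inoculum used 1×10^6 CFU/mL.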
row,SMILES,MIC
1,O=c1c2ccccc2sn1C1CCCCC1,2 µg/mL
2,O=c1c2ccccc2[s+]([O-])n1C1CCCCCCC1 (stereo not given),> 125 µg/mL

# System: Enterococcus faecalis
# Assay: Antibacterial activity against Enterococcus faecalis ATCC 29212 measured after overnight incubation by broth double-dilution method
# Type: functional
# Conditions: not given
# Method in brief: as §2
row,SMILES,MIC
1,O=c1c2ccccc2sn1C1CCCCC1,> 125 µg/mL
2,O=c1c2ccccc2[s+]([O-])n1C1CCCCCCC1 (stereo not given),> 125 µg/mL

# System: Enterococcus faecalis
# Assay: Antibacterial activity against Enterococcus faecalis ATCC 49533 measured after overnight incubation by broth double-dilution method
# Type: functional
# Conditions: not given
# Method in brief: as §2
row,SMILES,MIC
1,O=c1c2ccccc2sn1C1CCCCC1,> 125 µg/mL
2,O=c1c2ccccc2[s+]([O-])n1C1CCCCCCC1 (stereo not given),> 125 µg/mL

# System: Enterococcus faecium
# Assay: Antibacterial activity against Enterococcus faecium BM4105-RF measured after overnight incubation by broth double-dilution method
# Type: functional
# Conditions: not given
# Method in brief: as §1
row,SMILES,MIC
1,O=c1c2ccccc2sn1C1CCCCC1,> 125 µg/mL
2,O=c1c2ccccc2[s+]([O-])n1C1CCCCCCC1 (stereo not given),> 125 µg/mL

# System: Enterococcus
# Assay: Antibacterial activity against Vancomycin-resistant Enterococcus measured after overnight incubation by broth double-dilution method
# Type: functional
# Conditions: not given
# Method in brief: as §1
row,SMILES,MIC
1,O=c1c2ccccc2sn1C1CCCCC1,2 µg/mL
2,O=c1c2ccccc2[s+]([O-])n1C1CCCCCCC1 (stereo not given),> 125 µg/mL

# System: Listeria monocytogenes
# Assay: Antibacterial activity against Listeria monocytogenes ATCC 19115 measured after overnight incubation by broth double-dilution method
# Type: functional
# Conditions: not given
# Method in brief: as §2
row,SMILES,MIC
1,O=c1c2ccccc2sn1C1CCCCC1,3.9 µg/mL
2,O=c1c2ccccc2[s+]([O-])n1C1CCCCCCC1 (stereo not given),> 125 µg/mL

# System: Mycolicibacterium smegmatis
# Assay: Antibacterial activity against Mycobacterium smegmatis MC2-155 measured after overnight incubation by broth double-dilution method
# Type: functional
# Conditions: str. MC2 155
# Method in brief: as §1
row,SMILES,MIC
1,O=c1c2ccccc2sn1C1CCCCC1,2 µg/mL
2,O=c1c2ccccc2[s+]([O-])n1C1CCCCCCC1 (stereo not given),> 125 µg/mL
